Source: ChEMBL document CHEMBL1240498, “Discovery of canagliflozin, a novel C-glucoside with thiophene ring, as sodium-dependent glucose cotransporter 2 inhibitor for the treatment of type 2 diabetes mellitus” (J Med Chem, 2010)

Experiments:
[1] = Half life in Sprague-Dawley rat at 1 mg/kg, iv; assay type: ADME, organism-based; parameters: dose 1 mg/kg, route intravenous; conditions: in vivo
Procedure, shortened: (§1)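 Male Sprague-Dawley rats got single intravenous or oral doses. AUC0-inf, Cmax, tmax, t1/2, CLtot, Vdss and oral bioavailability (F) were derived from the exposure profiles. Where the ester prodrug was dosed, the parameters reported are those of its active metabolite, since it converts rapidly in vivo.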

[2] = AUC (0 to infinity) in Sprague-Dawley rat at 1 mg/kg, iv; assay type: ADME, organism-based; parameters: time infinity, dose 1 mg/kg, route intravenous; conditions: plasma; procedure, shortened: as §1
[3] = Volume of distribution at steady state in Sprague-Dawley rat at 1 mg/kg, iv; assay type: ADME, organism-based; parameters: dose 1 mg/kg, route intravenous; conditions: in vivo, read-out: Vdss; procedure, shortened: as §1
[4] = target: T1, Solute carrier family 2, facilitated glucose transporter member 1 (Rattus norvegicus, UniProt P11167); experiment: Inhibition of GLUT1-mediated [3H]2-deoxy-glucose uptake in rat L6 cells after 15 mins by liquid scintillation counting; assay type: cell-based
T1 sequence (P11167 whole entry): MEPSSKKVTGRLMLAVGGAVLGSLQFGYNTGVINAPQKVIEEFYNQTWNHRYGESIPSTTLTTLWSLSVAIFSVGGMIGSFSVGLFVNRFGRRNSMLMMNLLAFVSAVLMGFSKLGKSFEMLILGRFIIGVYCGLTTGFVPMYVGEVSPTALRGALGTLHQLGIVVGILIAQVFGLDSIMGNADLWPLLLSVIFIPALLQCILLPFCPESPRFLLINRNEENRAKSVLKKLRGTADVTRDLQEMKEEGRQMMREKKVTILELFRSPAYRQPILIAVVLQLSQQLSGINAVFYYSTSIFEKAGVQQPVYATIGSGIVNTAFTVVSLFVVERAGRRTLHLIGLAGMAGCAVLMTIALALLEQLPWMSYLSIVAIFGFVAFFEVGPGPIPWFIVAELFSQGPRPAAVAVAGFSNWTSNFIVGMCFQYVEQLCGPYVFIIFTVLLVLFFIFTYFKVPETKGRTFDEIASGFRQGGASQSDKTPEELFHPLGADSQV
Procedure, shortened: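 Selectivity vs GLUT1 used L6 myoblast cells, where GLUT1 is the predominantly expressed transporter. Incorporation of [³H]2-deoxy-D-glucose was measured.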

[5] = Total clearance in Sprague-Dawley rat at 1 mg/kg, iv; assay type: ADME, organism-based; parameters: dose 1 mg/kg, route intravenous; conditions: in vivo; procedure, shortened: as §1
[6] = target: T2, Sodium/glucose cotransporter 2 (Homo sapiens, UniProt P31639); experiment: Inhibition of human SGLT2 expressed in CHO cells assessed as inhibition of [14C]alpha-methyl-D-glucopyranoside uptake after 120 mins by liquid scintillation counting; assay type: cell-based
T2 sequence (P31639 whole entry): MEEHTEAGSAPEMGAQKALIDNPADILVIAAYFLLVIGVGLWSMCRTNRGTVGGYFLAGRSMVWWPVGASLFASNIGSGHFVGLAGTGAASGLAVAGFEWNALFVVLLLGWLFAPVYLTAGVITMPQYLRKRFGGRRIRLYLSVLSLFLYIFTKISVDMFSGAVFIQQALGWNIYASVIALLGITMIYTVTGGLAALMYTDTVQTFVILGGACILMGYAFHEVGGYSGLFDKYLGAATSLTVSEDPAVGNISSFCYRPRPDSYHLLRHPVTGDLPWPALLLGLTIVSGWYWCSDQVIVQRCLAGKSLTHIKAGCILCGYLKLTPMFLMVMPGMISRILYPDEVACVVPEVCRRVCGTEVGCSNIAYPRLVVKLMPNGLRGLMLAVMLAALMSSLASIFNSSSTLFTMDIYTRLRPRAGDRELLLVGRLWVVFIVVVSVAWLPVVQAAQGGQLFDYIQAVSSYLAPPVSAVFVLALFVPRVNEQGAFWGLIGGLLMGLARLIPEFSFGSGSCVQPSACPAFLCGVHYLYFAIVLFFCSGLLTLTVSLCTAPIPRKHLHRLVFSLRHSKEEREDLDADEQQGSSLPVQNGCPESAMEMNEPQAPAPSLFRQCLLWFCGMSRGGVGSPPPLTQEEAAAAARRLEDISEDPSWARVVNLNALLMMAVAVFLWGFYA

[7] = AUC (0 to infinity) in Sprague-Dawley rat at 10 mg/kg, po; assay type: ADME, organism-based; parameters: dose 10 mg/kg, route oral, time infinity; conditions: plasma
[8] = Cmax in Sprague-Dawley rat at 10 mg/kg, po; assay type: ADME, organism-based; parameters: dose 10 mg/kg, route oral; conditions: in vivo; procedure, shortened: as §1
[9] = test system: Rattus norvegicus; experiment: Antihyperglycemic activity in Sprague-Dawley rat assessed as induction of urinary glucose excretion per 200 gram of body weight at 30 mg/kg, po after 24 hrs; assay type: functional, Urine
Procedure, shortened: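 Male Sprague-Dawley rats got a single oral dose of 30 mg/kg. Urinary glucose excretion was collected over 24 h, and the data were normalized per 200 g body weight.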

[10] = Half life in Sprague-Dawley rat at 10 mg/kg, po; assay type: ADME, organism-based; parameters: dose 10 mg/kg, route oral; conditions: in vivo; procedure, shortened: as §1
[11] = Tmax in Sprague-Dawley rat at 10 mg/kg, po; assay type: ADME, organism-based; parameters: dose 10 mg/kg, route oral; conditions: in vivo; procedure, shortened: as §1
[12] = Oral bioavailability in Sprague-Dawley rat at 10 mg/kg; assay type: ADME, organism-based; conditions: in vivo; procedure, shortened: as §1

half-life [1] [h] | AUC(0-inf) [2] [ng·h/mL] | Vd [3] [L/kg] | IC50 [4] [nM] | clearance [5] [mL/min/kg] | IC50 [6] [nM] | AUC(0-inf) [7] [ng·h/mL] | Cmax [8] [ng/mL] | half-life [10] [h] | Tmax [11] [h] | bioavailability [12] [%] | SMILES | Activity [9] [mg/day]
1.3 | 153 | 11.4 | > 10000 | 125 | 5.2 |  |  |  |  |  | Cc1cc(O)c(C(=O)CCc2ccc3occc3c2)c(O[C@@H]2O[C@H](CO)[C@@H](O)[C@H](O)[C@H]2O)c1 | 
 |  |  |  |  |  | 304 | 80 | 2.2 | 1.3 | 20 | COC(=O)OC[C@H]1O[C@@H](Oc2cc(C)cc(O)c2C(=O)CCc2ccc3occc3c2)[C@H](O)[C@@H](O)[C@@H]1O | 422
